UHRF1 binding: human UHRF1 methylated DNA binding inhibitors; UHRF1 binding to methylated oligo, TR-FRET; inhibition, % at 4.4 µM; 370,000 compounds, 0.75% hits; AID 687016; in the data active = inhibition above about 21%;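 note: UHRF1 SRA domain binding a hemimethylated CpG hairpin DNA probe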
LEDGF integ inh: blocks HIV-1 LEDGF/p75-dependent DNA integration. TR-FRET IN-LEDGF/p75 DNA integration, Eu/Cy5. inhibition, % at 3.7 µM. 370,000 compounds, 0.64% hits. AID 743269;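 active = inhibition above the screen-wide mean plus 3 SD, cut at about 13% in these data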;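 note: signal is the Cy5 over europium emission ratio at 671 and 618 nm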
RBBP9 inhibitor: inhibitors of human serine hydrolase RBBP9 | inhibition, % at 7.94 µM | O75884 | 220,000 compounds, 0.2% hits | AID 1515 | recombinant RBBP9, FP-Rh probe fluorescence polarization;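 active = inhibition above the campaign mean of all tested compounds plus 3 SD, cut at about 14% in these data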
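System: RBBP9 protein / Buffer or medium: Tris/NaCl buffer pH 8.0 with 0.1% Pluronic / Probe or stimulus: Serine-hydrolase probe FP-Rh, 375 nM pre-mixing / Dosing: 7.94 µM single dose, 0.794% DMSO / Times: enzyme-compound preincubation 30 min, then probe labeling 45 min, 25 °C / Technique: fluorescence polarization (mP), excitation 525 nm, emission 598 nm / Replication: singlicate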
PRMT1 inh: blocks human protein arginine methyltransferase 1; Q99873; recombinant PRMT1, activity-based probe fluorescence polarization; inhibition, % at 2.79 µM; 370,000 compounds, 1.3% hits; AID 652257;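 active = inhibition above about 21% made by adding two undisclosed values, limit read from the data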
MBD2 DNA inh: MBD2-methylated oligo binding inhibition. TR-FRET, MBD2 binding to methylated oligonucleotide. inhibition, % at 4.4 µM. 370,000 compounds, 0.31% hits. Q9UBB5; in the data active = inhibition above about 13%
ABHD5-PLIN5 inh: blocks binding of human ABHD5 to perilipin-5. 360,000 compounds, 0.78% hits. Split G. princeps luciferase complementation, luminescence, 4 h. inhibition, % at 4 µM. Q00G26+Q8WTS1. AID 602281;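 active = inhibition above the mean inhibition across every tested compound plus 3 SD, cut at about 22% in these data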
A number is an active result; ! = not confirmed by another sample. The list is not random: actives were taken first. Their share in the collection is about 3.1%.

For O=C(CC1Sc2ccccc2NC1=O)NCc1ccc(Cl)cc1 (configuration not stated) the results were UHRF1 binding 27.7, LEDGF integ inh inactive, RBBP9 inhibitor inactive, PRMT1 inh inactive, MBD2 DNA inh inactive and ABHD5-PLIN5 inh inactive.
For CNc1ccccc1/C(O)=C(\C#N)C(=O)NCc1cccc2ccccc12 the results were UHRF1 binding inactive, LEDGF integ inh inactive, PRMT1 inh inactive and MBD2 DNA inh inactive.
`O=C(CSc1nc2ccccc2n1CCc1ccccc1)c1ccc(O)c(O)c1` gave UHRF1 binding 57, LEDGF integ inh 32, RBBP9 inhibitor inactive, PRMT1 inh inactive, MBD2 DNA inh 26 and ABHD5-PLIN5 inh inactive.
Screening Clc1ccc(-c2nnc3n2N=C(c2ccc(-c4ccccc4)cc2)CS3)c(Cl)c1 returned UHRF1 binding inactive, LEDGF integ inh inactive, PRMT1 inh inactive and MBD2 DNA inh inactive.
Screening CC=CCn1c(SCc2ccccc2)nc2c1c(=O)[nH]c(=O)n2C returned UHRF1 binding inactive, LEDGF integ inh inactive, PRMT1 inh 24.0, MBD2 DNA inh inactive and ABHD5-PLIN5 inh inactive.
For COc1ccc(CC(=O)Nc2ccc(C)cc2S(=O)(=O)N2CCOCC2)cc1OC the results were UHRF1 binding inactive, LEDGF integ inh inactive, PRMT1 inh inactive and MBD2 DNA inh inactive.
COc1c(O)cc2oc(-c3ccc(O)cc3)cc(=O)c2c1O was read as UHRF1 binding inactive, LEDGF integ inh inactive, PRMT1 inh inactive, MBD2 DNA inh inactive and ABHD5-PLIN5 inh inactive.
O=[N+]([O-])c1cc2c(ccc3occc32)o1 was read as UHRF1 binding inactive, LEDGF integ inh inactive, PRMT1 inh inactive and MBD2 DNA inh inactive.
COc1cc2c3c(c1)C(C)=CC(C)(C)N3C(=O)C2=O was read as UHRF1 binding inactive, LEDGF integ inh inactive, RBBP9 inhibitor inactive, PRMT1 inh inactive, MBD2 DNA inh inactive and ABHD5-PLIN5 inh inactive.
O=C1CCSC2=C1SCc1sccc12 was read as UHRF1 binding inactive, LEDGF integ inh inactive, PRMT1 inh inactive, MBD2 DNA inh inactive and ABHD5-PLIN5 inh 22.
For CCCCOc1cccc(C2C(C(=O)c3ccc(C)o3)=C(O)C(=O)N2c2nnc(C)s2)c1 (configuration not stated) the results were UHRF1 binding inactive, LEDGF integ inh inactive, PRMT1 inh 23, MBD2 DNA inh inactive and ABHD5-PLIN5 inh inactive.
`COc1cc(C(=O)Oc2c(OC)cc(C(=S)N3CCOCC3)cc2OC)cc(OC)c1OC` gave UHRF1 binding 24, LEDGF integ inh inactive, PRMT1 inh inactive, MBD2 DNA inh inactive and ABHD5-PLIN5 inh inactive.
For O=C1CC2(CCN(C(=O)c3ccc(F)cc3)CC2)Oc2ccccc21 the results were UHRF1 binding inactive, LEDGF integ inh 40, PRMT1 inh inactive, MBD2 DNA inh inactive and ABHD5-PLIN5 inh inactive.
COc1ccc(C(=O)C(=O)N2CCN(C(=O)c3ccccc3C(F)(F)F)CC2)cc1OC was read as UHRF1 binding inactive, LEDGF integ inh inactive, PRMT1 inh inactive and MBD2 DNA inh inactive.
`COc1ccc(N2C(=O)c3cccc4cccc(c34)C2=O)cc1` gave UHRF1 binding inactive, LEDGF integ inh inactive, PRMT1 inh inactive, MBD2 DNA inh inactive and ABHD5-PLIN5 inh inactive.
O=C(CCC1CCCCC1)Nc1nncs1 was read as UHRF1 binding 26, LEDGF integ inh inactive, PRMT1 inh inactive, MBD2 DNA inh inactive and ABHD5-PLIN5 inh inactive.
For CCCCOCCCNC(=O)C[C@@H]1C(=O)N(Cc2ccc(OC)cc2)/C2=C/CCCCC[C@@]21C(=O)OCC the results were UHRF1 binding inactive, LEDGF integ inh inactive, PRMT1 inh inactive and MBD2 DNA inh inactive.
Screening CCOC(=O)c1cc2c(ccc3ccccc32)oc1=O returned UHRF1 binding 29, LEDGF integ inh inactive, RBBP9 inhibitor inactive, PRMT1 inh inactive, MBD2 DNA inh inactive and ABHD5-PLIN5 inh inactive.
Screening C[C@@H]1CCCCO[C@H](CN(C)C(=O)C2CCCCC2)[C@@H](C)CN([C@H](C)CO)C(=O)c2cc(N(C)C)ccc2O1 returned UHRF1 binding 50.0, LEDGF integ inh inactive, PRMT1 inh inactive, MBD2 DNA inh inactive and ABHD5-PLIN5 inh inactive.
Screening Cn1c(=O)c(Nc2ccc(Cl)cc2)c2c3c(cccc31)C(=O)c1ccccc1-2 returned UHRF1 binding inactive, LEDGF integ inh inactive, RBBP9 inhibitor inactive, PRMT1 inh 92.6 and MBD2 DNA inh inactive.
`COC(=O)C1=C(C)N(Cc2cccc(C(F)(F)F)c2)C(=NCC2CC2)NC1c1ccccc1C(F)(F)F` (configuration not stated) gave UHRF1 binding inactive, LEDGF integ inh inactive, PRMT1 inh inactive and MBD2 DNA inh inactive.
`CCOc1ccc(C2CC(=O)NC(SC)=C2C#N)cc1` (configuration not stated) gave UHRF1 binding inactive, LEDGF integ inh inactive, RBBP9 inhibitor inactive, PRMT1 inh inactive, MBD2 DNA inh inactive and ABHD5-PLIN5 inh inactive.
For O=C(C[n+]1cc(-c2ccc(Cl)cc2)n2c1CCC2)N1c2ccccc2Sc2ccccc21 the results were UHRF1 binding inactive, LEDGF integ inh inactive, RBBP9 inhibitor inactive, PRMT1 inh inactive, MBD2 DNA inh inactive and ABHD5-PLIN5 inh 23.
For Cc1ccc(S(=O)(=O)N(CC(=O)NN=C2CCN(C)CC2)c2ccc(C(C)C)cc2)cc1 the results were UHRF1 binding 34, LEDGF integ inh inactive, RBBP9 inhibitor inactive, PRMT1 inh inactive, MBD2 DNA inh inactive and ABHD5-PLIN5 inh inactive.
For C/C(=C\C(=O)c1ccc(Cl)cc1)Nc1ccc(N2CCOCC2)cc1 the results were UHRF1 binding inactive, LEDGF integ inh inactive, RBBP9 inhibitor inactive, PRMT1 inh inactive, MBD2 DNA inh inactive and ABHD5-PLIN5 inh inactive.
`C=CCN1[C@H](CC(C)C)COc2cc(N3CCCC3)ccc2S1(=O)=O` gave UHRF1 binding inactive, LEDGF integ inh inactive, PRMT1 inh inactive and MBD2 DNA inh inactive.
Screening O=C(c1ccco1)N(Cc1cccc(F)c1)C1CCS(=O)(=O)C1 (configuration not stated) returned UHRF1 binding 21.2, LEDGF integ inh inactive, PRMT1 inh inactive, MBD2 DNA inh inactive and ABHD5-PLIN5 inh inactive.
`COc1ccc2[nH]c3nc(SC(C)C)nnc3c2c1` gave UHRF1 binding 54, LEDGF integ inh inactive, RBBP9 inhibitor inactive, PRMT1 inh inactive, MBD2 DNA inh inactive and ABHD5-PLIN5 inh inactive.
For Cc1ccc(Nc2nc(-c3ccc(F)cc3)cs2)nc1 the results were UHRF1 binding inactive, LEDGF integ inh inactive, PRMT1 inh inactive, MBD2 DNA inh inactive and ABHD5-PLIN5 inh inactive.
CC1(C)CC(=O)C2=C(C1)N(CC1CCCO1)C(=O)NC2(C(F)(F)F)C(F)(F)F (configuration not stated) was read as UHRF1 binding 23, LEDGF integ inh inactive, RBBP9 inhibitor inactive, PRMT1 inh inactive, MBD2 DNA inh inactive and ABHD5-PLIN5 inh inactive.
